Key:
[1] = test system: Human immunodeficiency virus 1; assay: Ratio of IC50 for HIV-1 NL4-3 harboring RT-Y181C mutant infected in HEK293T cells co-expressing vesicular stomatitis virus glycoprotein to IC50 for wild-type HIV-1 NL4-3 infected in HEK293T cells co-expressing vesicular stomatitis virus glycoprotein; assay type: functional, HEK-293T
Summary of the method: (§1)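 Fold change: mean IC50 against each RT-mutant VSV-G-pseudotyped virus divided by IC50 against wild-type pseudovirus. Both values come from the same HEK293T assay: 0.2 ng p24/mL inoculum, compound added 15 min before infection, luciferase read-out at 48 h.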

[2] = test system: Human immunodeficiency virus 1; assay: Ratio of IC50 for HIV-1 NL4-3 harboring RT-K103N/P225H double mutant infected in HEK293T cells co-expressing vesicular stomatitis virus glycoprotein to IC50 for wild-type HIV-1 NL4-3 infected in HEK293T cells co-expressing vesicular stomatitis virus glycoprotein; assay type: functional, HEK-293T; summary of the method: as §1
[3] = test system: Human immunodeficiency virus 1; assay: Ratio of IC50 for HIV-1 NL4-3 harboring RT-K103N/Y181C double mutant infected in HEK293T cells co-expressing vesicular stomatitis virus glycoprotein to IC50 for wild-type HIV-1 NL4-3 infected in HEK293T cells co-expressing vesicular stomatitis virus glycoprotein; assay type: functional, HEK-293T; summary of the method: as §1
[4] = test system: Human immunodeficiency virus 1; assay: Ratio of IC50 for HIV-1 NL4-3 harboring RT-K103N/Y188L double mutant infected in HEK293T cells co-expressing vesicular stomatitis virus glycoprotein to IC50 for wild-type HIV-1 NL4-3 infected in HEK293T cells co-expressing vesicular stomatitis virus glycoprotein; assay type: functional, HEK-293T; summary of the method: as §1
[5] = test system: Human immunodeficiency virus 1; assay: Antiviral activity against HIV-1 NL4-3 harboring RT-K103N/Y181C double mutant infected in HEK293T cells coexpressing vesicular stomatitis virus glycoprotein pretreated with cells for 15 mins followed by viral infection measured after 48 hrs by luciferase reporter gene assay; assay type: functional, cell-based; conditions: hek-293t
Summary of the method: (§2)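 VSV-G-pseudotyped HIV-1 (wild-type or RT mutant) produced by co-transfection of HEK293T cells (calcium phosphate), supernatant harvested 48 h, 0.22 µm filtered, normalised by p24 ELISA to 0.2 ng p24/mL.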

[6] = test system: Human immunodeficiency virus 1; assay: Ratio of IC50 for HIV-1 NL4-3 harboring RT-K103N mutant infected in HEK293T cells co-expressing vesicular stomatitis virus glycoprotein to IC50 for wild-type HIV-1 NL4-3 infected in HEK293T cells co-expressing vesicular stomatitis virus glycoprotein; assay type: functional, HEK-293T
[7] = test system: Human immunodeficiency virus 1; assay: Antiviral activity against HIV-1 NL4-3 harboring RT-K103N/V108I double mutant infected in HEK293T cells coexpressing vesicular stomatitis virus glycoprotein pretreated with cells for 15 mins followed by viral infection measured after 48 hrs by luciferase reporter gene assay; assay type: functional, cell-based; conditions: hek-293t; summary of the method: as §2
[8] = test system: Human immunodeficiency virus 1; assay: Antiviral activity against HIV-1 NL4-3 harboring RT-Y181C mutant infected in HEK293T cells coexpressing vesicular stomatitis virus glycoprotein pretreated with cells for 15 mins followed by viral infection measured after 48 hrs by luciferase reporter gene assay; assay type: functional, cell-based; conditions: hek-293t; summary of the method: as §2
[9] = test system: Human immunodeficiency virus 1; assay: Ratio of IC50 for HIV-1 NL4-3 harboring RT-L100I/K103N double mutant infected in HEK293T cells co-expressing vesicular stomatitis virus glycoprotein to IC50 for wild-type HIV-1 NL4-3 infected in HEK293T cells co-expressing vesicular stomatitis virus glycoprotein; assay type: functional, HEK-293T; summary of the method: as §1
[10] = test system: Human immunodeficiency virus 1; assay: Antiviral activity against wild-type HIV-1 NL4-3 harboring vesicular stomatitis virus glycoprotein infected in HEK293T cells pretreated with cells for 15 mins followed by viral infection measured after 48 hrs by luciferase reporter gene assay; assay type: functional, cell-based; conditions: Human immunodeficiency virus 1, NL4-3, HEK-293T; summary of the method: as §2
[11] = test system: Human immunodeficiency virus 1; assay: Ratio of IC50 for HIV-1 NL4-3 harboring RT-K103N/V108I double mutant infected in HEK293T cells co-expressing vesicular stomatitis virus glycoprotein to IC50 for wild-type HIV-1 NL4-3 infected in HEK293T cells co-expressing vesicular stomatitis virus glycoprotein; assay type: functional, HEK-293T; summary of the method: as §1
[12] = Cytotoxicity against HEK293T cells at 10 uM after 48 hrs by cell proliferation assay; assay type: toxicity, cell-based; conditions: human, hek-293t
Summary of the method: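 HEK 293T cells seeded at 1×10^4 cells/well, treated next day with serially diluted compounds and cultured 48 h; viability read with a cell proliferation assay kit per manufacturer's instructions. Footnote reports testing at a final concentration of 10 μM.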

[13] = test system: Human immunodeficiency virus 1; assay: Antiviral activity against HIV-1 NL4-3 harboring RT-K103N/G190A double mutant infected in HEK293T cells coexpressing vesicular stomatitis virus glycoprotein pretreated with cells for 15 mins followed by viral infection measured after 48 hrs by luciferase reporter gene assay; assay type: functional, cell-based; conditions: hek-293t; summary of the method: as §2
[14] = test system: Human immunodeficiency virus 1; assay: Antiviral activity against HIV-1 NL4-3 harboring RT-K103N/Y188L double mutant infected in HEK293T cells coexpressing vesicular stomatitis virus glycoprotein pretreated with cells for 15 mins followed by viral infection measured after 48 hrs by luciferase reporter gene assay; assay type: functional, cell-based; conditions: hek-293t; summary of the method: as §2
[15] = test system: Human immunodeficiency virus 1; assay: Antiviral activity against HIV-1 NL4-3 harboring RT-Y188L mutant infected in HEK293T cells coexpressing vesicular stomatitis virus glycoprotein pretreated with cells for 15 mins followed by viral infection measured after 48 hrs by luciferase reporter gene assay; assay type: functional, cell-based; conditions: hek-293t; summary of the method: as §2
[16] = test system: Human immunodeficiency virus 1; assay: Antiviral activity against HIV-1 NL4-3 harboring RT-L100I/K103N double mutant infected in HEK293T cells coexpressing vesicular stomatitis virus glycoprotein pretreated with cells for 15 mins followed by viral infection measured after 48 hrs by luciferase reporter gene assay; assay type: functional, cell-based; conditions: hek-293t; summary of the method: as §2
[17] = test system: Human immunodeficiency virus 1; assay: Antiviral activity against HIV-1 NL4-3 harboring RT-K103N/P225H double mutant infected in HEK293T cells coexpressing vesicular stomatitis virus glycoprotein pretreated with cells for 15 mins followed by viral infection measured after 48 hrs by luciferase reporter gene assay; assay type: functional, cell-based; conditions: hek-293t; summary of the method: as §2
[18] = test system: Human immunodeficiency virus 1; assay: Ratio of IC50 for HIV-1 NL4-3 harboring RT-Y188L mutant infected in HEK293T cells co-expressing vesicular stomatitis virus glycoprotein to IC50 for wild-type HIV-1 NL4-3 infected in HEK293T cells co-expressing vesicular stomatitis virus glycoprotein; assay type: functional, HEK-293T; summary of the method: as §1
[19] = test system: Human immunodeficiency virus 1; assay: Ratio of IC50 for HIV-1 NL4-3 harboring RT-K103N/G190A double mutant infected in HEK293T cells co-expressing vesicular stomatitis virus glycoprotein to IC50 for wild-type HIV-1 NL4-3 infected in HEK293T cells co-expressing vesicular stomatitis virus glycoprotein; assay type: functional, HEK-293T; summary of the method: as §1
[20] = test system: Human immunodeficiency virus 1; assay: Antiviral activity against HIV-1 NL4-3 harboring RT-K103N mutant infected in HEK293T cells coexpressing vesicular stomatitis virus glycoprotein pretreated with cells for 15 mins followed by viral infection measured after 48 hrs by luciferase reporter gene assay; assay type: functional, cell-based; conditions: hek-293t; summary of the method: as §2
[21] = Inhibition of wild-type HIV-1 reverse transcriptase RNA-dependent DNA polymerase activity assessed as reduction in digoxigenin-11-dUTP incorporation using poly(rA)/oligo(dT) as template/primer incubated for 1 hr; design: species or system Human immunodeficiency virus 1

Compound: COc1ccccc1Cc1sc(NCc2ccc3c(c2)CCO3)nc1-c1ccccc1
- Ratio IC50 [1]: 8.8
- Ratio IC50 [2]: 69.2
- Ratio IC50 [3]: 132.8
- Ratio IC50 [4]: >223.7
- IC50 [5]: 9.56 µM
- Ratio IC50 [6]: 12.2
- IC50 [7]: 1.53 µM
- IC50 [8]: 512 nM
- Ratio IC50 [9]: 73.8
- IC50 [10]: 72 nM
- Ratio IC50 [11]: 21.3
- Activity [12]: Non-Toxic
- IC50 [13]: 580 nM
- IC50 [14]: > 10 µM
- IC50 [15]: > 10 µM
- IC50 [16]: 5.31 µM
- IC50 [17]: 4.98 µM
- Ratio IC50 [18]: >223.7
- Ratio IC50 [19]: 8.1
- IC50 [20]: 880 nM

Compound: Fc1ccc(-c2nc(NCc3ccc4c(c3)CCO4)sc2Cc2c(Cl)cccc2Cl)c(F)c1
- IC50 [10]: 21 nM
- Activity [12]: Non-Toxic

Compound: Fc1cc(F)cc(Cc2sc(NCc3ccc4c(c3)CCO4)nc2-c2ccc(F)cc2F)c1
- Ratio IC50 [1]: 79
- Ratio IC50 [6]: 14
- IC50 [7]: 3.9 µM
- IC50 [8]: 1100 nM
- IC50 [10]: 13.9 to 14 nM
- Ratio IC50 [11]: 218
- Activity [12]: Non-Toxic
- IC50 [15]: 7 µM
- Ratio IC50 [18]: 504
- IC50 [20]: 200 nM

Compound: COc1ccccc1Cc1sc(NCc2ccc3c(c2)CCO3)nc1-c1ccccc1F
- IC50 [21]: 20 nM
- IC50 [10]: 10 nM
- Activity [12]: Non-Toxic

Compound: Fc1ccccc1-c1nc(NCc2ccc3c(c2)CCO3)sc1Cc1c(Cl)cccc1Cl
- IC50 [10]: 32 nM
- Activity [12]: Non-Toxic

Compound: COc1cccc(Cc2sc(NCc3ccc4c(c3)CCO4)nc2-c2ccccc2)c1
- IC50 [10]: 136 nM
- Activity [12]: Non-Toxic

Compound: COc1ccccc1Cc1sc(NCc2ccc3c(c2)CCO3)nc1-c1cc(F)cc(F)c1
- IC50 [10]: 7320 nM
- Activity [12]: Non-Toxic

Compound: Fc1cc(F)cc(Cc2sc(NCc3ccc4c(c3)CCO4)nc2-c2ccccc2)c1
- Ratio IC50 [1]: 149.5
- Ratio IC50 [2]: 135.2
- Ratio IC50 [3]: >268.8
- Ratio IC50 [4]: >268.8
- IC50 [5]: > 10 µM
- Ratio IC50 [6]: 37.9
- IC50 [7]: 10.4 µM
- IC50 [8]: 5560 nM
- Ratio IC50 [9]: 31.5
- IC50 [10]: 37 to 37.2 nM
- Ratio IC50 [11]: 279.6
- Activity [12]: Non-Toxic
- IC50 [13]: 2000 nM
- IC50 [14]: > 10 µM
- IC50 [15]: > 10 µM
- IC50 [16]: 1.17 µM
- IC50 [17]: 5.03 µM
- Ratio IC50 [18]: >268.8
- Ratio IC50 [19]: 53.8
- IC50 [20]: 1410 nM

Compound: Clc1ccc(Cc2sc(NCc3ccc4c(c3)CCO4)nc2-c2ccccc2)cc1
- IC50 [10]: > 10000 nM
- Activity [12]: Non-Toxic

Compound: Fc1cc(F)cc(Cc2sc(NCc3ccc4c(c3)CCO4)nc2-c2ccccc2F)c1
- IC50 [21]: 64 nM
- IC50 [10]: 10 nM
- Activity [12]: Non-Toxic

Compound: COc1ccccc1Cc1sc(NCc2ccc3c(c2)CCO3)nc1-c1ccccc1Cl
- IC50 [21]: 14 nM
- IC50 [10]: 10 nM
- Activity [12]: Non-Toxic
